# Measured values published in ChEMBL document CHEMBL1144930, “A short synthesis and biological evaluation of potent and nontoxic antimalarial bridged bicyclic beta-sulfonyl-endoperoxides” (J Med Chem, 2003).
# Where “and” joins values, the source holds several entries; their conditions need not be identical. Identical values can stand only once. Calls of active or inactive are those of the source. The calls are words filed in the database; no cut-off is given here.
# Experiments:
# [1] = In vitro antimalarial activity against chloroquine-sensitive NF54 strain of Plasmodium falciparum; type: functional
# How it was run: (§1)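 Run in quadruplicate with fitted concentration-response curves (R2 ≥0.985). Artemisinin was run as a concurrent control.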
# Mus musculus [2] = experiment: In vivo antimalarial activity in mice (Mus musculus) against chloroquine-sensitive Plasmodium berghei N after oral administration; type: functional
# Mus musculus [3] = experiment: In vivo antimalarial activity in mice (Mus musculus) against chloroquine-sensitive Plasmodium berghei N after subcutaneous administration; type: functional
# Mus musculus [4] = experiment: Number of mice survived in a group of 18 mice after injecting single intraperitoneal dose of 1000 mg/kg (single dose of 250 mg/kg did not cause mice mortality); type: functional
# How it was run: (§2)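 Male CD-1 mice in groups of 18 received a single intraperitoneal dose (250, 500 or 1000 mg/kg) of the reference. Survival was scored. Clinical signs such as ruffled fur, hypoactivity and hunched posture were also recorded.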
# Mus musculus [5] = experiment: Number of mice survived in a group of 18 mice after injecting single intraperitoneal dose of 500 mg/kg (single dose of 250 mg/kg did not cause mice mortality); type: functional; how it was run: as §2
# Mus musculus [6] = experiment: In vivo antimalarial activity in mice (Mus musculus) against chloroquine-resistant Plasmodium yoelii species. NS after subcutaneous administration; type: functional
# [7] = In vitro antimalarial activity against chloroquine-sensitive NF54 strain of Plasmodium falciparum (Experiment 1); type: functional; how it was run: as §1
# [8] = In vitro antimalarial activity against chloroquine-sensitive NF54 strain of Plasmodium falciparum (Experiment 2); type: functional; how it was run: as §1
# Mus musculus [9] = experiment: In vivo antimalarial activity in mice (Mus musculus) against chloroquine-resistant Plasmodium yoelii species. NS after subcutaneous administration; NA means Inactive at 30 mg/kg/day; type: functional, organism-based
# Mus musculus [10] = organism: Mus musculus; experiment: Dose at which two mice demonstarted 100% survival and normal expected body weight gain after injecting with compound for 14 days; type: functional
# How it was run: (§3)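 Male CD-1/ICR mice in groups of at least 4, given a single intramuscular injection into rear-limb muscle (at most 0.05 mL per site). Test articles were dissolved or suspended at 5% in sesame oil; a vehicle group was included. Doses ranged from 85 to about 400 mg/kg. Survival and body weight gain were followed for 14 days.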
# Mus musculus [11] = organism: Mus musculus; experiment: Dose at which all the mice (from 4 groups) demonstarted 100% survival and normal expected body weight gain after injecting with compound for 14 days; type: functional; how it was run: as §3
smiles,measurement,setting,value
CC1=CCC2CC1OO[C@@]2(C)CSc1ccccc1 (stereo not given in full),IC50,[1],940 nM
CC1(O)C2CC(CC1OC(=O)c1ccccc1)[C@](C)(CS(=O)(=O)c1ccccc1)OO2 (stereo not given in full),IC50,[1],> 2500 nM
CC(=O)OC1(C)CCC2CC1OO[C@]2(C)CS(=O)(=O)c1ccccc1 (stereo in doubt; 45c),IC50,[1],270 nM
CC(=O)OC1(C)CCC2CC1OO[C@@]2(C)CS(=O)(=O)c1ccccc1 (stereo in doubt; 45d),IC50,[1],220 nM
CC1(O)C2CC(C[C@H]1OC(=O)c1ccccc1)[C@](C)(CS(=O)(=O)c1ccccc1)OO2 (stereo not given in full),IC50,[1],2500 nM
C=C1CCC2CC1OO[C@@]2(C)CS(=O)(=O)c1ccccc1 (stereo not given in full),IC50,[1],< 3220 nM
CO[C@H]1O[C@@H]2O[C@@]3(C)CC[C@H]4[C@H](C)CC[C@@H]([C@H]1C)[C@@]24OO3 [ARTEMETHER],ED50,Mus musculus [2],3.1 mg kg-1 5day-1
same,ED90,Mus musculus [2],5 mg kg-1 5day-1
same,ED50,Mus musculus [3],0.5 mg kg-1 5day-1
same,ED90,Mus musculus [3],1.1 mg kg-1 5day-1
same,No. of mice survived,Mus musculus [4],4
same,No. of mice survived,Mus musculus [5],10
C[C@@H]1CC[C@H]2[C@@H](C)C(=O)O[C@@H]3O[C@@]4(C)CC[C@@H]1[C@]32OO4 [ARTEMISININ],ED50,Mus musculus [6],5.8 mg kg-1 5day-1
same,ED90,Mus musculus [6],10 mg kg-1 5day-1
same,ED50,Mus musculus [2],5 mg kg-1 5day-1
same,ED90,Mus musculus [2],14 mg kg-1 5day-1
same,ED50,Mus musculus [3],0.95 mg kg-1 5day-1
same,ED90,Mus musculus [3],2.5 mg kg-1 5day-1
same,IC50,[7],8.7 nM
same,IC50,[8],8.9 nM
COC(=O)CS(=O)(=O)C[C@]1(C)OOC2CC1CCC2(C)O (stereo not given in full),IC50,[1],> 2500 nM
CC1(OC(=O)COc2ccccc2)CCC2CC1OO[C@@]2(C)CS(=O)(=O)c1ccccc1 (stereo not given in full),IC50,[1],37 nM
COC(=O)CS(=O)(=O)C[C@@]1(C)OOC2CC1CCC2(C)O (stereo not given in full),IC50,[1],> 2500 nM
CC1(O)CCC2CC1OO[C@@]2(C)CSC(c1ccccc1)(c1ccccc1)c1ccccc1 (stereo not given in full),IC50,[1],150 nM
CC1(OC(=O)C(=O)N(Cc2ccccc2)Cc2ccccc2)CCC2CC1OO[C@]2(C)CS(=O)(=O)c1ccccc1 (stereo not given in full),IC50,[1],81 nM
CC1(O)CCC2CC1OO[C@]2(C)CS(=O)(=O)c1ccccc1 (stereo in doubt; 23b),IC50,[1],89 nM
CC(=O)OC1(C)CCC2CC1OO[C@]2(C)CS(=O)(=O)c1ccccc1 (stereo in doubt; 39b),IC50,[1],17 nM
CC1(O)CCC2CC1OO[C@]2(C)C[S+]([O-])c1ccccc1 (stereo not given in full),IC50,[1],820 nM
CC1(O)CCC2CC1OO[C@@]2(C)CS(=O)(=O)c1ccccc1 (stereo in doubt; 23a) [listing 1 of 2 here],ED50,Mus musculus [3],>30 mg kg-1 5day-1
same,ED90,Mus musculus [3],>30 mg kg-1 5day-1
same,IC50,[1],55 nM
CC(=O)OC1(C)CCC2CC1OO[C@]2(C)C[S+]([O-])c1ccccc1 (stereo not given in full),IC50,[1],40 nM and 14 nM
CC1CCC2CC1OO[C@@]2(C)CS(=O)(=O)c1ccccc1 (stereo not given in full),IC50,[1],17 nM
CCOC(=O)C(=O)OC1(C)CCC2CC1OO[C@]2(C)CS(=O)(=O)c1ccccc1 (stereo not given in full),IC50,[1],140 nM
CC1(O)C2CC(C[C@H]1OC(=O)c1ccccc1)[C@@](C)(CS(=O)(=O)c1ccccc1)OO2 (stereo not given in full),IC50,[1],815 nM
CC1(O)CCC2CC1OO[C@@]2(C)CS(=O)(=O)c1ccccc1 (stereo in doubt; 23a) [listing 2 of 2 here],NA,Mus musculus [9],Inactive at 30 mg/kg/day
CCCCS(=O)(=O)C[C@]1(C)OOC2CC1CC(OC(=O)c1ccccc1)C2(C)O (stereo not given in full),IC50,[1],2500 nM
C[C@@H]1C(=O)C[C@H]2C[C@@H]1OO[C@@]2(C)/C=C\c1ccc(C(F)(F)F)cc1C(F)(F)F [ARTEFLENE],ED50,Mus musculus [2],10.4 mg kg-1 5day-1
same,ED90,Mus musculus [2],18 mg kg-1 5day-1
same,ED50,Mus musculus [3],2.7 mg kg-1 5day-1
same,ED90,Mus musculus [3],3.9 mg kg-1 5day-1
same,IC50,[1],71 nM
CCOC(=O)C(=O)OC1(C)CCC2CC1OO[C@@]2(C)CS(=O)(=O)c1ccccc1 (stereo not given in full),IC50,[1],170 nM
CCN(CC)CCCC(C)Nc1ccnc2cc(Cl)ccc12 (stereo not given) [CHLOROQUINE],ED50,Mus musculus [6],2.4 mg kg-1 5day-1
same,ED90,Mus musculus [6],56 mg kg-1 5day-1
same,ED50,Mus musculus [2],1.9 mg kg-1 5day-1
same,ED90,Mus musculus [2],2.3 mg kg-1 5day-1
same,ED50,Mus musculus [3],1 mg kg-1 5day-1
same,ED90,Mus musculus [3],1.2 mg kg-1 5day-1
CC1(O)C2CC(C[C@H]1O)[C@@](C)(CS(=O)(=O)c1ccccc1)OO2 (stereo not given in full),IC50,[1],> 2500 nM
CC1(O)CCC2CC1OO[C@]2(C)CS(=O)(=O)c1ccccc1 (stereo in doubt; 26a),IC50,[1],120 nM
CC1(O)CCC2CC1OO[C@@]2(C)C[S+]([O-])c1ccccc1 (stereo not given in full),IC50,[1],150 nM
CCO[C@H]1O[C@@H]2O[C@@]3(C)CC[C@H]4[C@H](C)CC[C@@H]([C@H]1C)[C@@]24OO3 [ARTEMOTIL],Dose,Mus musculus [10],360 mg/kg
same,ED50,Mus musculus [3],0.9 mg kg-1 5day-1
same,ED90,Mus musculus [3],1.4 mg kg-1 5day-1
CC(=O)OC1(C)CCC2CC1OO[C@@]2(C)C[S+]([O-])c1ccccc1 (stereo not given in full),IC50,[1],62 nM and 54 nM
CC1=CCC2CC1OO[C@@]2(C)CS(=O)(=O)c1ccccc1 (stereo not given in full),IC50,[1],360 nM
CC(=O)CC(=O)OC1(C)CCC2CC1OO[C@@]2(C)CS(=O)(=O)c1ccccc1 (stereo not given in full),IC50,[1],46 nM
CC(=O)OC1(C)CCC2CC1OO[C@@]2(C)CS(=O)(=O)c1ccccc1 (stereo in doubt; 45b),IC50,[1],18 nM
CC(=O)OC1(C)CCC2CC1OO[C@]2(C)CS(=O)(=O)c1ccccc1 (stereo in doubt; 45a),IC50,[1],20 nM
C[C@@H]1[C@H](OCc2ccc(C(=O)O)cc2)O[C@@H]2O[C@@]3(C)CC[C@@H]4[C@@H](C)CC[C@@H]1[C@]24OO3 [ARTELINIC ACID],ED50,Mus musculus [3],6.6 mg kg-1 5day-1
same,ED90,Mus musculus [3],14 mg kg-1 5day-1
CC1(OCc2ccccc2)CCC2CC1OO[C@@]2(C)CS(=O)(=O)c1ccccc1 (stereo not given in full),Dose,Mus musculus [11],380 mg/kg
same,ED50,Mus musculus [6],1.3 mg kg-1 5day-1
same,ED90,Mus musculus [6],3.8 mg kg-1 5day-1
same,ED50,Mus musculus [2],10.5 mg kg-1 5day-1
same,ED90,Mus musculus [2],115 mg kg-1 5day-1
same,ED50,Mus musculus [3],0.8 mg kg-1 5day-1
same,ED90,Mus musculus [3],1.7 mg kg-1 5day-1
same,IC50,[1],6.5 nM
CC(C)=CCOC1(C)CCC2CC1OO[C@@]2(C)CS(=O)(=O)c1ccccc1 (stereo not given in full),IC50,[1],35 nM
CC1(O)CCC2CC1OO[C@@]2(C)CS(=O)(=O)c1ccc(F)cc1 (stereo not given in full),IC50,[1],49 nM
CC1CCC2CC1OO[C@]2(C)CS(=O)(=O)c1ccccc1 (stereo not given in full),IC50,[1],24 nM
CC(=O)CC(=O)OC1(C)CCC2CC1OO[C@]2(C)CS(=O)(=O)c1ccccc1 (stereo not given in full),IC50,[1],73 nM
CC1(OC(=O)C(=O)N(Cc2ccccc2)Cc2ccccc2)CCC2CC1OO[C@@]2(C)CS(=O)(=O)c1ccccc1 (stereo not given in full),IC50,[1],21 nM
CC1(OC/C=C/c2ccccc2)CCC2CC1OO[C@@]2(C)CS(=O)(=O)c1ccccc1 (stereo not given in full),IC50,[1],32 nM
C[C@@]12OC1CC1CC2OO[C@@]1(C)CS(=O)(=O)c1ccccc1 (stereo not given in full),IC50,[1],92 nM
CC1(OCc2ccccc2)CCC2CC1OO[C@]2(C)CS(=O)(=O)c1ccccc1 (stereo not given in full),Dose,Mus musculus [11],380 mg/kg
same,ED50,Mus musculus [6],1 mg kg-1 5day-1
same,ED90,Mus musculus [6],3.1 mg kg-1 5day-1
same,ED50,Mus musculus [2],4.2 mg kg-1 5day-1
same,ED90,Mus musculus [2],23.5 mg kg-1 5day-1
same,ED50,Mus musculus [3],0.43 mg kg-1 5day-1
same,ED90,Mus musculus [3],1.3 mg kg-1 5day-1
same,IC50,[1],9.4 nM
CCCCS(=O)(=O)C[C@@]1(C)OOC2CC1CC(OC(=O)c1ccccc1)C2(C)O (stereo not given in full),IC50,[1],500 nM
CC(=O)OC1(C)CCC2CC1OO[C@@]2(C)CS(=O)(=O)c1ccccc1 (stereo in doubt; 39a),ED50,Mus musculus [6],12.5 mg kg-1 5day-1
same,ED90,Mus musculus [6],28 mg kg-1 5day-1
same,ED50,Mus musculus [3],3.7 mg kg-1 5day-1
same,ED90,Mus musculus [3],7.3 mg kg-1 5day-1
same,IC50,[1],17 nM
CC1(O)CCC2CC1OO[C@]2(C)CSC(c1ccccc1)(c1ccccc1)c1ccccc1 (stereo not given in full),IC50,[1],72 nM
COc1ccc(COC2(C)CCC3CC2OO[C@@]3(C)CS(=O)(=O)c2ccccc2)cc1 (stereo not given in full),ED50,Mus musculus [6],4.8 mg kg-1 5day-1
same,ED90,Mus musculus [6],8.3 mg kg-1 5day-1
same,ED50,Mus musculus [3],1.3 mg kg-1 5day-1
same,ED90,Mus musculus [3],2.3 mg kg-1 5day-1
same,IC50,[1],14 nM
CC1(O)CCC2CC1OO[C@]2(C)CS(=O)(=O)c1ccc(F)cc1 (stereo not given in full),IC50,[1],52 nM
CC1(O)C2CC(CC1OC(=O)c1ccccc1)[C@@](C)(CS(=O)(=O)c1ccccc1)OO2 (stereo not given in full),IC50,[1],170 nM
CC1(O)CCC2CC1OO[C@@]2(C)CS(=O)(=O)c1ccccc1 (stereo in doubt; 26b),IC50,[1],95 nM
